Results gathered from unrelated publications.
Each line is one published result; the experiments were not run side by side.
Target: Mitogen-activated protein kinase kinase kinase 10 (MAP3K10, Homo sapiens, UniProt Q02779)

Structure (SMILES) | test | setting | quantity | value
C[C@@H]1CN(c2cc(-c3n[nH]c4ccc(OC5(C)CC5)cc34)ncn2)C[C@H](C)O1 | cell-free assay, competition with immobilised ligand | 0.1 µM | remaining binding | 100%
CC(C)(O)[C@H]1CC[C@H](Nc2ccc3ncc(-c4cccc(C(F)(F)F)c4)n3n2)CC1 | enzyme activity, inhibitor | 1 µM | remaining activity | 85%
CCN(CC)CCNC(=O)c1c(C)[nH]c(/C=C2\C(=O)Nc3ccc(F)cc32)c1C | cell-free assay | 0.5 µM | remaining signal | 104%
O=C(Nc1cnn(-c2csc(C(=O)NC3COC3)c2)c1)Nc1c(F)cccc1Cl | enzyme activity, inhibitor | 5 µM | remaining activity | 94.3%
Cc1ccc(C(=O)Nc2ccc(CN3CCN(C)CC3)c(C(F)(F)F)c2)cc1C#Cc1cnc2cccnn12 | enzyme activity, inhibitor | 23.5 nM | remaining activity | 69%
O=C1NC(=O)c2cc(Nc3ccc(F)cc3)c(Nc3ccc(F)cc3)cc21 | cell-free assay | 0.5 µM | remaining signal | 90.6%
CCCCNc1ncc2c(-c3ccc(F)cc3)nn(C[C@H]3CC[C@H](N)CC3)c2n1 | target engagement in cells, inhibitor, chemoproteomics | 20 mM | inhibition | 65.4%
CCS(=O)(=O)c1cc2cc(C[C@](O)(CC(C)(C)c3ccc(F)cc3C(N)=O)C(F)(F)F)[nH]c2cn1 | cell-free assay, competition with immobilised ligand | 1 µM | remaining binding | 100%
C[C@@H]1CCN(C(=O)CC#N)C[C@@H]1N(C)c1ncnc2[nH]ccc12 | cell-free assay, inhibitor | 0.5 µM | remaining signal | 105%
C[C@H](NC(=O)c1cnc2n1[C@](C)(Cc1ccc(C#N)cc1)C(=O)N2c1cc(Cl)c(F)c(Cl)c1)C(=O)NC1(c2ccccn2)CC1 | cell-free assay, competition with immobilised ligand | 1 µM | remaining binding | 100%
c1ccc(CNc2nc(N3CCOc4ccccc43)nc3c2CCCC3)cc1 | target engagement in cells, inhibitor, chemoproteomics | 20 mM | inhibition | 14.1%
CNCc1ccccc1-c1csc([C@@H](C)Nc2nc(C)nc3cc(OC)c(OC)cc23)c1 | cell-free assay, competition with immobilised ligand | 1 µM | remaining binding | 96%
CC(C)(C)c1nc2c(s1)c1nc(N)ncc1c1ccc(NS(=O)(=O)c3c(F)cccc3F)c(F)c12 | enzyme activity, inhibitor, radiometric | 1 µM | remaining activity | 102%
O=C1Nc2ccc(Cl)cc2C1=Cc1cc(Cl)c(O)c(Cl)c1 | cell-free assay | 0.5 µM | remaining signal | 86.8%
O=C(N1CCS(=O)(=O)CC1)N1C[C@H](c2ccc(OC(F)(F)F)cc2)C[C@H](c2nc(C3CC3)no2)C1 | cell-free assay, competition with immobilised ligand | 1 µM | remaining binding | 99%
Cc1sc(C(=O)NC2COC2)cc1-n1cc(NC(=O)Nc2c(F)cccc2Cl)cn1 | enzyme activity, inhibitor | 10 µM | remaining activity | 90.8%
Cc1ccc(C(=O)NCc2ccsc2)cc1C#Cc1cn(C(C)C)c2ncnc(N)c12 | enzyme activity, inhibitor | 1 µM | activity vs control | 5%
